Assay results: ChEMBL document CHEMBL3734704, “Synthesis and Biological Evaluation of Novel Bouchardatine Derivatives as Potential Adipogenesis/Lipogenesis Inhibitors for Antiobesity Treatment” (J Med Chem, 2015)
The source made the active and inactive calls. No cut-off for these calls is given here.

Tests used:
[1] = system: 3T3-L1; experiment: Induction of apoptosis in mouse 3T3L1 cells assessed as viable cells at 1 uM after 24 hrs by annexin-V-FITC and PI staining based flow cytometry (reference value: 98.95%); assay type: functional; details: 3T3-L1, 24 h, read-out: Activity
[2] = Decrease in triglyceride accumulation in mouse 3T3L1 cells at 10 uM for 3 days oil red O staining based microscopic analysis; assay type: functional, cell-based; details: 3T3-L1
Procedure, shortened: (§1)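 3T3-L1 cells differentiated from 2 days post-confluence with IBMX/dexamethasone/insulin cocktail for 3 days, then insulin medium to Day 6. Compounds at 1 and 10 µM added Day 0 for 3 days. Triglyceride read on Day 6 with Oil Red O (formaldehyde fixation, 30 min stain, isopropanol extraction, OD 510 nm); n = 3.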

[3] = Cell cycle arrest in mouse 3T3L1 cells assessed as number of cells at G0/G1 phase at 1 uM after 24 hrs by flow cytometry (reference value: 37.6%); assay type: functional, cell-based; details: 3T3-L1
[4] = Downregulation of SREBP-1c mRNA level in mouse 3T3L1 cells at 3 uM after 24 hrs by RT-PCR analysis; assay type: functional, cell-based; details: 3T3-L1
Procedure, shortened: (§2)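 3T3-L1 preadipocytes in adipogenic cocktail with compound (0.3-3.0 µM; 3 µM for the 2 h and 24 h time course). Total RNA extracted, cDNA made from 1 µg RNA with oligo primer, then PCR: 95 °C 10 min, 35 cycles of 95 °C 30 s, annealing 45 s, 72 °C 1 min, final 72 °C 10 min. Normalized to actin; n = 3.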

[5] = Downregulation of C/EBP delta mRNA level in mouse 3T3L1 cells at 3 uM after 2 and 24 hrs by RT-PCR analysis; assay type: functional, cell-based; details: 3T3-L1; procedure, shortened: as §2
[6] = Downregulation of C/EBP alpha mRNA level in mouse 3T3L1 cells at 3 uM after 24 hrs by RT-PCR analysis; assay type: functional, cell-based; details: 3T3-L1; procedure, shortened: as §2
[7] = Decrease in triglyceride level in mouse 3T3L1 preadipocytes compound treated for 6 days measured on day 6 by oil red O staining based microscopic analysis; assay type: functional, cell-based
Procedure, shortened: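 3T3-L1 preadipocytes, 2 days post-confluent, treated at 0.01-10.0 µM for 6 days of differentiation, with compound added Day 0 and renewed Day 3. On Day 6, TG measured by TG assay (per protein) and confirmed by Oil Red O staining; n = 3.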

[8] = system: HepG2; experiment: Decrease in triglyceride level in human HepG2 cells after 24 hrs by GPO-POD assay in presence of 0.5 mM oleic acid sodium; assay type: functional, cell-based
Procedure, shortened: (§3)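 HepG-2 cells seeded, then after 24 h exposed to 0.5 mM oleic acid sodium plus compound (1 µM; dose series up to 10 µM) for 24 h, DMSO vehicle. Cells lysed in 0.2% Triton X-100 for 1 h, sonicated, centrifuged. Triglyceride measured by GPO-POD kit and cholesterol by kit, both normalized to BCA protein; n = 3.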

[9] = Upregulation of LKB1 expression in mouse 3T3L1 cells at 3 uM after 10 mins by western blot analysis; assay type: functional, cell-based; details: 3T3-L1
Procedure, shortened: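 During 3T3-L1 differentiation with adipogenic cocktail, cells were treated with 3 µM compound for 10 min, 2 h or 24 h. Lysates in RIPA with protease/phosphatase inhibitors were run on SDS-PAGE and Western blotted. Proteins were normalized to GAPDH and expressed relative to the 10 min DMSO group, which was set at 100%; n = 3 independent experiments.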

[10] = Downregulation of CaMKKalpha expression in mouse 3T3L1 cells by western blot analysis; assay type: functional, cell-based; details: 3T3-L1
[11] = target: T1, Serine/threonine-protein kinase STK11 (Mus musculus) (UniProt Q9WTK7); experiment: Activation of LKB1-mediated AMPK in mouse 3T3L1 cells assessed as increase in phophorylated AMPK alpha at Thr 172 residue level at 3 uM by western blot analysis; assay type: cell-based; details: 3T3-L1, TDE = time-dependent effect
T1 sequence (whole entry): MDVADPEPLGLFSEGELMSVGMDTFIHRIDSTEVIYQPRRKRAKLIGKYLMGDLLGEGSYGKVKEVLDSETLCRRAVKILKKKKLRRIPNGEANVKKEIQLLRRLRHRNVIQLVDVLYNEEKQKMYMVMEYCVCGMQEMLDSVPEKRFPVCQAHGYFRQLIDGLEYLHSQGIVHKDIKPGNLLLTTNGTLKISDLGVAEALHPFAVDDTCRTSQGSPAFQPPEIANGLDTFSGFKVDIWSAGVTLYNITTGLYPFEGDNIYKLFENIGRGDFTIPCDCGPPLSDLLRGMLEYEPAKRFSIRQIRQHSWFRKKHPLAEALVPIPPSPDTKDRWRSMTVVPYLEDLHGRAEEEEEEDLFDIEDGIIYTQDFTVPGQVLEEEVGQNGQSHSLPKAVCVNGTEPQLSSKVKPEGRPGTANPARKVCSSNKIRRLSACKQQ
Procedure, shortened: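 3T3-L1 preadipocytes held in adipogenic cocktail with or without compound at 3 µM, time course (10 min, 2 h, 24 h) during differentiation. Lysis in RIPA with protease/phosphatase inhibitors, SDS-PAGE, PVDF, BSA block, primary antibody 16 h at 4 °C, HRP secondary. Bands normalized to GAPDH, with the 10 min DMSO group set as 100%; n = 3.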

[12] = Decrease in triglyceride accumulation in mouse 3T3L1 cells at 1 uM for 3 days oil red O staining based microscopic analysis; assay type: functional, cell-based; details: 3T3-L1; procedure, shortened: as §1
[13] = system: HepG2; experiment: Decrease in triglyceride level in human HepG2 cells at 1 uM after 24 hrs by GPO-POD assay in presence of 0.5 mM oleic acid sodium; assay type: functional; procedure, shortened: as §3
[14] = system: HeLa; experiment: Drug uptake in human HeLa cells measured from 5 mins to 1 hr by fluorescence analysis; assay type: ADME, cell-based
[15] = target: T1, Serine/threonine-protein kinase STK11 (Mus musculus); experiment: Activation of LKB1-mediated ACC in mouse 3T3L1 cells assessed as increase in phophorylated ACC level at 3 uM after 3 days by western blot analysis; assay type: cell-based; details: 3T3-L1

EC50 ([7]; 3t3-l1): 0.017 µM
Activity [11]: tde
Drug uptake [14]: Active
Activity [15]: Active
SMILES: O=Cc1c(-c2nc(NCCN3CCCC3)c3ccccc3n2)[nH]c2ccccc12
viability at 1 µM [1]: 98%
inhibition [2]: 94.9%
Activity [3]: 42.9%
inhibition [4]: Active
inhibition [5]: Active
inhibition [6]: Active
inhibition ([7]; 3T3-L1): Dose-dependent effect
inhibition [8]: Dose-dependent effect
Activity [9]: Active
inhibition [10]: Active
inhibition [12]: 87.6%
inhibition (INH) [13]: 70%
